We go through seven molecules from ChEMBL document CHEMBL3525918, “Utility of drug depletion-time profiles in isolated hepatocytes for accessing hepatic uptake clearance: identifying rate-limiting steps and role of passive processes” (Drug Metab Dispos, 2012).

Data set [1] is described as follows: Drug metabolism in Sprague-Dawley rat hepatocytes assessed per 10^6 cells at 0.1 to 10 uM up to 90 mins by conventional assay. Type of data set: ADME, cell-based, Hepatocyte. The essentials: (§1)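 Fresh rat hepatocytes from collagenase perfusion (viability >85%), three independent preparations. Drug at final 0.1–10 µM in Williams' medium E, 0.5% methanol, preincubated 5 min at 37°C, then mixed with hepatocytes (final 0.1–1 x 10^6 cells/mL) and shaken at 37°C. Ten time points up to 90 min, terminated by snap-freezing the whole cell-plus-medium matrix. LC-MS/MS quantitation; mono- or biexponential depletion fit gives kdep.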

Data set [2] can be described thus: Drug metabolism in Sprague-Dawley rat hepatocytes assessed per 10^6 cells at 0.1 to 10 uM up to 90 mins by media-loss method. Type of data set: ADME, cell-based, Hepatocyte. The essentials: (§2)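 Freshly isolated rat hepatocytes (collagenase perfusion, >85% viable, three preparations), incubated with drug at final 0.1–10 µM at 37°C, 0.1–1 x 10^6 cells/mL, 0.5% methanol, alongside the whole-matrix assay. At time points up to 90 min the incubation was centrifuged 30 sec at 7000g, and the supernatant medium was snap-frozen and analysed by LC-MS/MS. Loss of drug from the medium was fitted mono- or biexponentially.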

Data set [3] can be described thus: (§3) Apparent intrinsic clearance in Sprague-Dawley rat hepatocytes assessed per 10^6 cells at 0.1 to 10 uM up to 90 mins by media-loss method. The format is ADME, cell-based, Hepatocyte. The following applies: Sprague-Dawley, read-out: CLH(app). The essentials:
as §2

A short description of data set [4]: Apparent intrinsic clearance in Sprague-Dawley rat hepatocytes assessed per 10^6 cells at 0.1 to 10 uM up to 90 mins by conventional assay. The format is ADME, cell-based, Hepatocyte. Particulars: read-out: CLH(app). In outline:
as §1

Data set [5] deals with Hepatocyte. The data set is described as §3. Type of data set: ADME, cell-based. Particulars: 1.5 h, 10 µM. In outline: as §2

As for `CC(C)c1c(C(=O)Nc2ccccc2)c(-c2ccccc2)c(-c2ccc(F)cc2)n1CC[C@@H](O)C[C@@H](O)CC(=O)O` [ATORVASTATIN], the Km (as a rule, the concentration of substrate that gives half-maximal velocity) at 1.5 h, up to 10 µM in data set [1] was 1.3 µM; in data set [2] it was 0.43 µM.

With `CC[C@H]1OC(=O)[C@H](C)[C@@H](O[C@H]2C[C@@](C)(OC)[C@@H](O)[C@H](C)O2)[C@H](C)[C@@H](O[C@@H]2O[C@H](C)C[C@H](N(C)C)[C@H]2O)[C@](C)(OC)C[C@@H](C)C(=O)[C@H](C)[C@@H](O)[C@]1(C)O` [CLARITHROMYCIN], the hepatocyte CLint at up to 10 µM came to 68 µL/min/1e6 cells in data set [3] and 46 µL/min/1e6 cells in data set [4].

Consider `CC[C@H]1OC(=O)[C@H](C)[C@@H](O[C@H]2C[C@@](C)(OC)[C@@H](O)[C@H](C)O2)[C@H](C)[C@@H](O[C@@H]2O[C@H](C)C[C@H](N(C)C)[C@H]2O)[C@](C)(O)C[C@@H](C)C(=O)[C@H](C)[C@@H](O)[C@]1(C)O` [ERYTHROMYCIN], for which the hepatocyte CLint at up to 10 µM in data set [3] came out at 35 µL/min/1e6 cells; in data set [4], 26 µL/min/1e6 cells. The Km at 1.5 h, up to 10 µM amounted to 3.5 µM in data set [1] and 5.5 µM in data set [2].

For `CC(C)(C(=O)O)c1ccc(C(O)CCCN2CCC(C(O)(c3ccccc3)c3ccccc3)CC2)cc1` (stereo unspecified) [FEXOFENADINE], the Km at 1.5 h, up to 10 µM in data set [1] came out at 4.7 µM.

Turning to `O=C(O)C[C@H](O)C[C@H](O)/C=C/c1c(C2CC2)nc2ccccc2c1-c1ccc(F)cc1` [PITAVASTATIN], the “CLH(app)” value in data set [5] is 1705 uL/min/10^6cells. In data set [2], the Km at 1.5 h, up to 10 µM was 13 µM. Also, the hepatocyte CLint at up to 10 µM in data set [4] turned out to be 7.1 µL/min/1e6 cells.

For `CCOc1cc(CC(=O)N[C@@H](CC(C)C)c2ccccc2N2CCCCC2)ccc1C(=O)O` [REPAGLINIDE], the hepatocyte CLint at up to 10 µM in data set [3] was found to be 49.3 µL/min/1e6 cells; in data set [4] it was 49.9 µL/min/1e6 cells.

For the molecule `CC(C)c1nc(N(C)S(C)(=O)=O)nc(-c2ccc(F)cc2)c1/C=C/[C@@H](O)C[C@@H](O)CC(=O)O` [ROSUVASTATIN], the hepatocyte CLint at up to 10 µM in data set [3] stood at 1660 µL/min/1e6 cells; in data set [4], 3.3 µL/min/1e6 cells.
